Experimental data: paper PMC4512242 (Nature chemical biology, 2015)
Positions count from the first letter of the chain named. Names and notes keep the numbering of the source. Ends that are not written are not given here.

B1: PatE′ (modified PatE precursor peptide with full leader and a single core peptide ITACITFC) (peptide)
chain: MDKKNILPQQGQPVIRLTAGQLSSQLAELSEEALGDAGLEASKITACITFCAYDGELE
B2: PatE′ C51A (peptide)
chain: B1 chain with C51A
B3: PatE′ E32R (peptide)
chain: B1 chain with E32R
B4: PatE′ L26R (peptide)
chain: B1 chain with L26R
B5: LynD heterocyclase (cyclodehydratase), full length (enzyme, Lyngbya sp. PCC 8106)
chain: MQSTPLLQIQPHFHVEVIEPKQVYLLGEQANHALTGQLYCQILPLLNGQYTLEQIVEKLDGEVPPEYIDYVLERLAEKGYLTEAAPELSSEVAAFWSELGIAPPVAAEALRQPVTLTPVGNISEVTVAALTTALRDIGISVQTPTEAGSPTALNVVLTDDYLQPELAKINKQALESQQTWLLVKPVGSVLWLGPVFVPGKTGCWDCLAHRLRGNREVEASVLRQKQAQQQRNGQSGSVIGCLPTARATLPSTLQTGLQFAATEIAKWIVKYHVNATAPGTVFFPTLDGKIITLNHSILDLKSHILIKRSQCPTCGDPKILQHRGFEPLKLESRPKQFTSDGGHRGTTPEQTVQKYQHLISPVTGVVTELVRITDPANPLVHTYRAGHSFGSATSLRGLRNTLKHKSSGKGKTDSQSKASGLCEAVERYSGIFQGDEPRKRATLAELGDLAIHPEQCLCFSDGQYANRETLNEQATVAHDWIPQRFDASQAIEWTPVWSLTEQTHKYLPTALCYYHYPLPPEHRFARGDSNGNAAGNTLEEAILQGFMELVERDGVALWWYNRLRRPAVDLGSFNEPYFVQLQQFYRENDRDLWVLDLTADLGIPAFAGVSNRKTGSSERLILGFGAHLDPTIAILRAVTEVNQIGLELDKVPDENLKSDATDWLITEKLADHPYLLPDTTQPLKTAQDYPKRWSDDIYTDVMTCVNIAQQAGLETLVIDQTRPDIGLNVVKVTVPGMRHFWSRFGEGRLYDVPVKLGWLDEPLTEAQMNPTPMPF
B6: LynD fusion protein (PatE leader residues 21-38 and an eleven residue linker on the N-terminus of LynD) (enzyme)
chain: QLSSQLAELSEEALGDAGAGAGAGAGAGAMQSTPLLQIQPHFHVEVIEPKQVYLLGEQANHALTGQLYCQILPLLNGQYTLEQIVEKLDGEVPPEYIDYVLERLAEKGYLTEAAPELSSEVAAFWSELGIAPPVAAEALRQPVTLTPVGNISEVTVAALTTALRDIGISVQTPTEAGSPTALNVVLTDDYLQPELAKINKQALESQQTWLLVKPVGSVLWLGPVFVPGKTGCWDCLAHRLRGNREVEASVLRQKQAQQQRNGQSGSVIGCLPTARATLPSTLQTGLQFAATEIAKWIVKYHVNATAPGTVFFPTLDGKIITLNHSILDLKSHILIKRSQCPTCGDPKILQHRGFEPLKLESRPKQFTSDGGHRGTTPEQTVQKYQHLISPVTGVVTELVRITDPANPLVHTYRAGHSFGSATSLRGLRNTLKHKSSGKGKTDSQSKASGLCEAVERYSGIFQGDEPRKRATLAELGDLAIHPEQCLCFSDGQYANRETLNEQATVAHDWIPQRFDASQAIEWTPVWSLTEQTHKYLPTALCYYHYPLPPEHRFARGDSNGNAAGNTLEEAILQGFMELVERDGVALWWYNRLRRPAVDLGSFNEPYFVQLQQFYRENDRDLWVLDLTADLGIPAFAGVSNRKTGSSERLILGFGAHLDPTIAILRAVTEVNQIGLELDKVPDENLKSDATDWLITEKLADHPYLLPDTTQPLKTAQDYPKRWSDDIYTDVMTCVNIAQQAGLETLVIDQTRPDIGLNVVKVTVPGMRHFWSRFGEGRLYDVPVKLGWLDEPLTEAQMNPTPMPF

Key:
[1] = tested on: LynD Fusion; assay: Heterocyclization reaction with LynD fusion, MS; type: biochemical, Lyngbya sp. PCC 8106
Summary of the method: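 Enzyme is LynD carrying PatE leader residues 21-38 plus an 11-residue linker at its N-terminus, expressed in E. coli BL21 (DE3) with the His6-tag removed by TEV. Product is read by ESI/MALDI MS or LC-MS […].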

[2] = tested on: TruD; assay: Heterocyclization reaction with TruD, LCMS; type: biochemical; details: ITACITFCAYDG core peptide, no leader, 16 h
[3] = tested on: LynD; assay: Heterocyclization reaction with LynD, MS; type: biochemical, Lyngbya sp. PCC 8106; details: LynD wild type; 100 μM PatE′ or variant, 5 μM enzyme, 150 mM NaCl, 10 mM HEPES pH 7.4, 1 mM TCEP, 5 mM ATP, 5 mM MgCl2, 16 h, 37 °C; ESI or MALDI MS
Summary of the method: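 Codon-optimized full-length LynD, with a TEV-cleaved His6-tag, is purified from E. coli BL21 (DE3) by Ni, monoQ and size-exclusion steps. PatE′ (C-terminal His6) comes from inclusion bodies, purified in 8 M urea, then DTT-treated and gel-filtered. 100 μM substrate is reacted with 5 μM enzyme and 5 mM ATP/MgCl2 in HEPES pH 7.4 for 16 h at 37 °C. Heterocycle number is read by ESI or MALDI MS.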

[4] = target: T1, LynD Y67D (Lyngbya sp. PCC 8106, Y67D); assay: ITC
T1 chain: B5 chain with Y67D

[5] = target: B5; assay: ITC
[6] = target: T2, LynD R399E (Lyngbya sp. PCC 8106, R399E); assay: ITC
T2 chain: B5 chain with R399E

[7] = target: B5; assay: crystal structure
[8] = target: the molecule itself; assay: SEC

ITACITFCAYDG
heterocycles formed in leaderless test peptide ([1]; LynDfusion, ITACITFCAYDG core peptide, no leader, 2 h, LCMS): predominantly 2 heterocycles after just 2 h
heterocycles formed in leaderless test peptide [2]: only 1 heterocycle is formed

MDKKNILPQQGQPVIRLTAGQLSSQLAELSEEALGDAGLEASKITACITFCAYDGELEHHH HHH [PatE′]
No. of heterocycles ([1]; LynD Fusion, 100 μM PatE′, 5 μM enzyme, pH 7.4, 5 mM ATP, 5 mM MgCl2, 16 h, 37 °C, ESI or MALDI MS): 2
No. of heterocycles [3]: 2

PatE′ E32R (MDKKNILPQQGQPVIRLTAGQLSSQLAELSERALGDAGLEASKITACITFCAYDGELE; not fully specified (C-terminus); cysteine pairing not given here)
No. of heterocycles [3]: 2

PatE′ L26R (MDKKNILPQQGQPVIRLTAGQLSSQRAELSEEALGDAGLEASKITACITFCAYDGELE; not fully specified (C-terminus); cysteine pairing not given here)
No. of heterocycles [3]: 2

B1
Kd [4]: 12.9 µM
Kd [5]: 1.49 µM
Kd [6]: 10.7 µM

B2
binding result [7]: binds

B3
Kd [5]: 18.4 µM
Kd [6]: 8.55 µM

B4
Kd [4]: 15.2 µM

B5
stoichiometry N [8]: 2

B6
stoichiometry N [8]: 2
